Source: ChEMBL document CHEMBL5321212, “Design, synthesis, and evaluation of substituted alkylindoles that activate G protein-coupled receptors distinct from the cannabinoid CB1 and CB2 receptors” (Eur J Med Chem, 2023)
Calls of active or inactive are those of the source. The rule behind the calls is not given here.

Legend:
[1] = Displacement of [3H]-WIN55212-2 from HEK293 cell membrane lacking CB1R and CB2R assessed as inhibition constant; assay type: cell membranes, Homo sapiens
Summary of the method: (§1)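 HEK293 membranes (P2 fractions from independent cultures) incubated with [³H]WIN55212-2 plus increasing concentrations of competitor; specific binding determined by filtration. Ki derived from competition curves, fitted as one or two sites (high and low affinity) where curves were biphasic. n = 3–8 independent membrane preparations, each run in triplicate.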

[2] = tested on: HEK293; test: (§2) Induction of [35S]GTPgammaS binding to HEK293 cell membrane lacking CB1R and CB2R by filtration assay; assay type: cell membranes; settings: Homo sapiens
Summary of the method: (§3)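 [³⁵S]GTPγS binding to HEK293 cell membranes stimulated by compound. Gi/o dependence tested by pretreating cultured cells with pertussis toxin (100 ng/ml, 20 h). Where stated, CB1R antagonist […] (1 μM) or CB2R antagonist SR144528 (1 μM) was present. Mean ± SEM of n = 3–4 experiments, each in triplicate.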

[3] = as §2; assay type: cell membranes, Homo sapiens; summary of the method: as §3
[4] = tested on: Cell membrane; test: Displacement of [3H]-WIN55212-2 from HEK293 cell membrane lacking CB1R and CB2R assessed as inhibition constant for lower affinity site; assay type: subcellular; settings: Homo sapiens; summary of the method: as §1
[5] = tested on: Cell membrane; test: Displacement of [3H]-WIN55212-2 from HEK293 cell membrane lacking CB1R and CB2R assessed as inhibition constant for higher affinity site; assay type: subcellular; settings: Homo sapiens; summary of the method: as §1
[6] = tested on: HEK293; test: Induction of HA-tagged human CB1R internalization in HEK293 cells; assay type: functional, cell-based
Summary of the method: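 HEK293 cells stably expressing HA-tagged human CB1R exposed to compound at 3 μM. Internalization measured and expressed as % of vehicle control. Antagonism tested with […] (1 μM). Positive control CP55940 (1 μM). Mean ± SEM of 3–5 independent experiments. One-way ANOVA with Bonferroni post-test.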

[7] = tested on: HEK293; test: Induction of HA-tagged human CB2R internalization in HEK293 cells; assay type: functional, cell-based
Summary of the method: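 HEK293 cells stably expressing HA-tagged human CB2R exposed to compound at 3 μM. Internalization measured and expressed as % of vehicle control. Antagonism tested with AM630 (1 μM). Positive control CP55940 (1 μM). Mean ± SEM of 3–5 independent experiments. One-way ANOVA with Bonferroni post-test.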

[8] = tested on: Cell membrane; test: Displacement of [3H]-WIN55212-2 from HEK293 cell membrane lacking CB1R and CB2R at 1 uM; assay type: subcellular; settings: Homo sapiens
[9] = tested on: HEK293; test: Induction of [35S]GTPgammaS binding to HEK293 cell membrane lacking CB1R and CB2R in presence of SR144528 by filtration assay; assay type: cell membranes; settings: Homo sapiens; summary of the method: as §3
[10] = tested on: HEK293; test: Induction of [35S]GTPgammaS binding to HEK293 cell membrane lacking CB1R and CB2R in presence of SR141716 by filtration assay; assay type: cell membranes; settings: Homo sapiens; summary of the method: as §3
[11] = tested on: Cell membrane; test: Displacement of [3H]-WIN55212-2 from HEK293 cell membrane lacking CB1R and CB2R in presence of GTPgammaS by filtration assay; assay type: subcellular; settings: Homo sapiens
Summary of the method: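 HEK293 membranes incubated with [³H]WIN55212-2 and test compound, with or without GTPγS (20 μM). Specific binding determined by filtration assay. Mean ± SEM of n = 3–4 experiments, each in triplicate.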

Compound: Cc1ccc(C(=O)c2c(C(F)(F)F)n(CCN3CCOCC3)c3ccccc23)c2ccccc12
- Ki [1]: 972 nM

Compound: CC1=C(CCN2CCOCC2)c2ccccc2/C1=C\c1cccc2ccccc12
- Ki [1]: 466 nM
- Activity [2]: Active

Compound: CC1=C(CCN2CCOCC2)c2ccccc2/C1=C/c1cccc2ccccc12
- Ki [1]: 466 nM

Compound: COc1ccc2c(C(=O)c3ccc(C)c4ccccc34)c(C)n(CCN3CCOCC3)c2c1
- Ki [1]: 113 nM
- EC50 [3]: 229 nM

Compound: Cc1ccc(C(=O)c2c(C)n(C)c3ccccc23)c2ccccc12
- KiL [4]: 2.6 µM
- KiH [5]: 0.8 nM

Compound: Cc1ccc(C(=O)c2c(C)n(CCN3CCOCC3)c3cc(Cl)ccc23)c2ccccc12
- Ki [1]: 3.5 nM
- EC50 [3]: 3.5 nM

Compound: Cc1ccc(C(=O)c2c(C)n(CCN3CCOCC3)c3ncccc23)c2ccccc12
- KiL [4]: 0.382 µM
- Activity [6]: Active
- EC50 [3]: 1.1 nM
- KiH [5]: 0.4 nM
- Activity [7]: Active

Compound: Cc1ccc(C(=O)c2c(C)n(CC(F)(F)F)c3ccccc23)c2ccccc12
- Ki [1]: 1.8 nM
- Activity [6]: inactive
- Activity [7]: Active

Compound: CCn1cc(C(=O)c2ccc(C)c3ccccc23)c2ccccc21
- Ki [1]: 102 nM

Compound: COc1ccc2c(c1)c(C(=O)c1ccc(C)c3ccccc13)c(C)n2CCN1CCOCC1
- Activity [8]: inactive

Compound: Cc1ccc(C(=O)c2c(C)n(CCN3CCOCC3)c3cc(Cl)cc(Cl)c23)c2ccccc12
- Activity [8]: inactive

Compound: Cc1c(C(=O)c2cccc3ccccc23)c2ccccc2n1C
- KiL [4]: 1 µM
- KiH [5]: 2.1 nM

Compound: CCn1c(C)c(C(=O)c2ccc(C)c3ccccc23)c2ccccc21
- KiL [4]: 0.085 µM
- Activity [6]: inactive
- Activity [9]: Active
- Activity [10]: Active
- EC50 [3]: 5 nM
- Activity [11]: Active
- KiH [5]: 1.5 nM
- Activity [7]: Active

Compound: CCn1c(C)c(C(=O)c2ccc(OC)cc2)c2ccccc21
- Activity [8]: inactive

Compound: C1=C(CCN2CCOCC2)c2ccccc2/C1=C\c1cccc2ccccc12
- Ki [1]: 437 nM
- Activity [2]: Active

Compound: Cc1ccc(C(=O)c2c(C)n(CCN3CCOCC3)c3ccccc23)c2ccccc12
- KiL [4]: 0.09 µM
- Activity [6]: Active
- KiH [5]: 0.8 nM
- Activity [7]: Active

Compound: Cc1ccc(C(=O)c2c(C)n(CCN3CCOCC3)c3cnccc23)c2ccccc12
- KiL [4]: 2.1 µM
- KiH [5]: 5.8 nM

Compound: CCCn1c(C)c(C(=O)c2ccc(C)c3ccccc23)c2ccccc21
- Ki [1]: 95 nM

Compound: Cc1c(C(=O)c2cccc3ccccc23)c2cccc3c2n1[C@@H](CN1CCOCC1)CO3
- KiL [4]: 0.0072 µM
- KiH [5]: 0.027 nM

Compound: Cn1cc(C(=O)N2CCCc3ccccc32)c2ccccc21
- Activity [8]: inactive

Compound: Cc1c(C(=O)c2cccc3ccccc23)c2cccc3c2n1[C@H](CN1CCOCC1)CO3
- Activity [8]: inactive

Compound: C1=C(CCN2CCOCC2)c2ccccc2/C1=C/c1cccc2ccccc12
- Ki [1]: 3400 nM

Compound: Cc1ccc(C(=O)c2c(C)n(CCN3CCOCC3)c3ccc(Cl)cc23)c2ccccc12
- KiL [4]: 2.3 µM
- KiH [5]: 10 nM

Compound: CCCn1cc(C(=O)c2ccc(C)c3ccccc23)c2ccccc21
- Ki [1]: 319 nM

Compound: Cc1ccc(C(=O)c2c3n(c4ccccc24)CCCC3)c2ccccc12
- KiL [4]: 2.6 µM
- Activity [6]: Active
- KiH [5]: 5.5 nM
- Activity [7]: Active

Compound: Cc1ccc(C(=O)c2c(C)n(C3CC3)c3ccccc23)c2ccccc12
- Ki [1]: 118 nM
